The text below walks through data of ChEMBL document CHEMBL4014309, “Development of an Acrylate Derivative Targeting the NLRP3 Inflammasome for the Treatment of Inflammatory Bowel Disease” (J Med Chem, 2017).

As usually defined, the inhibition is the change of the read-out against control, counted positive when it falls.

Series [1] is described as follows: Cysteamine reactivity of the compound in PBS assessed as second order rate constant for free cysteamine release at 250 uM and pH 7.4 after 90 mins by DTNB reagent based RP-UHPLC analysis. The procedure, abridged:
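Compound (250 µM) was mixed with equimolar cysteamine in pH 7.4 PBS containing 12.5% CH3CN at 37 °C. Free cysteamine was tracked with DTNB at several time points over 90 min. Second-order k2 came from 1/[CAM] = 1/[CAM]0 + kt, using 3–10 points per plot; mean ± SEM of ≥3 experiments.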

A short description of series [2]: Cysteamine reactivity in PBS assessed as free compound level at pH 7.4 measured after 60 mins by DTNB reagent based RP-UHPLC analysis. The procedure, abridged: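 The compound was reacted with excess cysteamine in pH 7.4 phosphate buffer with CH3CN cosolvent at 37 °C. Remaining compound was followed by UHPLC over 4 h, sampled at 30 min, 60 min and 4 h, and expressed as percent of starting concentration.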

Series [3] addresses NACHT, LRR and PYD domains-containing protein 3 (Homo sapiens) (UniProt Q96P20). Nature of the series: Inhibition of recombinant human NLRP3 ATPase assessed as hydrolysis of ATP at 100 uM preincubated for 15 mins followed by addition of ATP measured after 40 mins by ADP-Glo assay. The procedure, abridged: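 Human recombinant NLRP3 (0.105 µg) in 20 mM Tris-HCl pH 7.8, 133 mM NaCl, 20 mM MgCl2, 3 mM KCl, 0.56 mM EDTA, 0.5% DMSO. Compound (100 or 50 µM) was preincubated 15 min at 37 °C, then ATP (250 µM) was added for 40 min at 37 °C. ADP was read by ADP-Glo luminescence. Result is % inhibition vs vehicle; mean ± SEM, ≥3 experiments.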
A general note: ADP-Glo turns the ADP formed in a reaction into a luminescent signal.

The species entered for the next series is Mus musculus. Briefly: Inhibition of NF-kB signaling pathway in C57BL/6 mouse bone marrow derived macrophages assessed as reduction in LPS-induced IL-6 gene expression at 10 to 100 uM preincubated for 30 mins followed by LPS stimulation measured after 4 hrs by qRT-PCR analysis. The procedure, abridged:
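C57BL/6 bone marrow macrophages, differentiated with 20% L-cell medium, were preincubated with compound for 30 min. They were then left untreated or given LPS (1 ng/mL, 4 h). Tnfa, Il6 and Il1b expression was measured by quantitative RT-PCR as 2^-ΔΔCt.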

The target in series [4] is NACHT, LRR and PYD domains-containing protein 3 (Homo sapiens) (UniProt Q96P20). Nature of the series: Inhibition of recombinant YFP-tagged NLRP3 (unknown origin) expressed in HEK293 cells co-expressing luciferase assessed as reduction in nigericin-induced intracellular K+ decrease-mediated conformational changes in protein at 10 to 100 uM measured after 24 hrs by BRET assay. It is filed as cell-based. The gist of the method:
(§1)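 HEK293 cells stably expressing YFP-NLRP3-Luc were grown in DMEM with 10% FCS, plated on poly-L-lysine, and exposed to compound or vehicle (15 h per methods; 24 h per figure legend). Cells were washed, then BRET was read after adding coelenterazine-H (5 µM). Kinetics used nigericin (10 µM) in vehicle or high-K+ (140 mM) buffer. Slopes of three phases were taken; mean ± SEM, n = 5–12.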
A general note: Bioluminescence resonance energy transfer reports proximity on the nanometre scale.

For series [5] the target is unchanged. Briefly: Inhibition of recombinant YFP-tagged NLRP3 (unknown origin) expressed in HEK293 cells co-expressing luciferase assessed as initial conformational changes in protein by measuring increase in nigericin-induced decrease in intracellular K+ level at 10 to 100 uM measured after 24 hrs by BRET assay. Type of series: cell-based. The procedure, abridged:
as §1

The nature of series [6]: Drug metabolism in Sprague-Dawley rat ileum tract assessed as 2-(2-chlorobenzyl)acrylic acid level at 12.5 mg as suspension in olive oil measured after 2 hrs by UHPLC-M. Type of series: ADME. The conditions noted are these: in vivo.
The test system of series [7] is Rattus norvegicus. Briefly: Antiinflammatory activity in DNBS-induced Sprague-Dawley rat colitis model assessed as body weight recovery at 12.5 to 50 mg/kg/day, ig administered as suspension in olive oil for 6 days simulatneously with 6 days of DNBS-challenge measured daily during compound dosing. It is filed as functional, organism-based. The gist of the method: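 Colitis was induced with intrarectal DNBS (15 mg in 0.25 mL 50% ethanol). Intragastric treatment ran 6 days from the day of induction: 1 mg/kg/day in 1% methylcellulose, or 12.5–50 mg/kg/day in olive oil. Body weight change (g) was recorded at the end of treatment, mean ± SEM, n = 10.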

Series [8] relates to Rattus norvegicus. Nature of the series: Antiinflammatory activity in DNBS-induced Sprague-Dawley rat colitis model assessed as reduction in DNBS-induced spleen weight increase by measuring increase in spleen weight at 25 mg/kg/day, ig administered as suspension in olive oil for 6 days simulatneously with 6 days of DNBS-challenge measured daily during compound dosing (reference value: 39.3%). On the set-up: scale not given: the % may be the effect or the level left. It is filed as functional. The procedure, abridged:
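Spleen weight was used as an index of systemic inflammation. Rats had intrarectal DNBS (15 mg/0.25 mL 50% ethanol) and 6 days of intragastric dosing: 1 mg/kg/day in 1% methylcellulose, or 12.5–50 mg/kg/day in 0.2 mL olive oil. The spleen was weighed at sacrifice and expressed as percent increase versus control, n = 10.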

In series [9] the test system is Rattus norvegicus. Nature of the series: Antiinflammatory activity in DNBS-induced Sprague-Dawley rat colitis model assessed as DNBS-induced decrease in colonic length at 50 mg/kg/day, ig administered as suspension in olive oil for 6 days simulatneously with 6 days of DNBS-challenge (reference value: -34.4%). Type of series: functional. Further details: scale not given: the % may be the effect or the level left.

Series [10] has as its system Rattus norvegicus. Briefly: Anti-inflammatory activity in DNBS-induced Sprague-Dawley rat colitis model assessed as DNBS-induced IL-1beta levels in colon at 25 mg/kg/day, ig for 6 days simulatneously with 6 days of DNBS-challenge by ELISA (reference value: 22.3 +/- 2.9 ng/mg). Type of series: functional.
The target in series [11] is NACHT, LRR and PYD domains-containing protein 3 (Mus musculus) (UniProt Q8R4B8). Nature of the series: Inhibition of NLRP3 inflammasome in LPS-primed C57BL/6 mouse bone marrow derived macrophages assessed as reduction in nigericin-induced pyroptosis at 10 to 100 uM preincubated for 1 hr followed by stimulation with ATP measured after 30 mins by LDH release assay. The gist of the method:
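Bone marrow macrophages from C57BL/6 mice, differentiated with 20% L-cell medium, primed with LPS (1 µg/mL, 3 h). Test agent or vehicle was added for 1 h, then ATP (5 mM, 30 min) or nigericin (10 µM, 30 min). IL-1β in the medium was measured by ELISA. LDH in the medium was measured colorimetrically as % of total cellular LDH.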
On the technique in general: LDH in the medium is a marker of cell lysis.

Active and inactive are the calls of the source. The rule behind the calls is not given here.

Sequence of NACHT, LRR and PYD domains-containing protein 3 (Homo sapiens) (Q96P20 whole entry, the tested form may be a part): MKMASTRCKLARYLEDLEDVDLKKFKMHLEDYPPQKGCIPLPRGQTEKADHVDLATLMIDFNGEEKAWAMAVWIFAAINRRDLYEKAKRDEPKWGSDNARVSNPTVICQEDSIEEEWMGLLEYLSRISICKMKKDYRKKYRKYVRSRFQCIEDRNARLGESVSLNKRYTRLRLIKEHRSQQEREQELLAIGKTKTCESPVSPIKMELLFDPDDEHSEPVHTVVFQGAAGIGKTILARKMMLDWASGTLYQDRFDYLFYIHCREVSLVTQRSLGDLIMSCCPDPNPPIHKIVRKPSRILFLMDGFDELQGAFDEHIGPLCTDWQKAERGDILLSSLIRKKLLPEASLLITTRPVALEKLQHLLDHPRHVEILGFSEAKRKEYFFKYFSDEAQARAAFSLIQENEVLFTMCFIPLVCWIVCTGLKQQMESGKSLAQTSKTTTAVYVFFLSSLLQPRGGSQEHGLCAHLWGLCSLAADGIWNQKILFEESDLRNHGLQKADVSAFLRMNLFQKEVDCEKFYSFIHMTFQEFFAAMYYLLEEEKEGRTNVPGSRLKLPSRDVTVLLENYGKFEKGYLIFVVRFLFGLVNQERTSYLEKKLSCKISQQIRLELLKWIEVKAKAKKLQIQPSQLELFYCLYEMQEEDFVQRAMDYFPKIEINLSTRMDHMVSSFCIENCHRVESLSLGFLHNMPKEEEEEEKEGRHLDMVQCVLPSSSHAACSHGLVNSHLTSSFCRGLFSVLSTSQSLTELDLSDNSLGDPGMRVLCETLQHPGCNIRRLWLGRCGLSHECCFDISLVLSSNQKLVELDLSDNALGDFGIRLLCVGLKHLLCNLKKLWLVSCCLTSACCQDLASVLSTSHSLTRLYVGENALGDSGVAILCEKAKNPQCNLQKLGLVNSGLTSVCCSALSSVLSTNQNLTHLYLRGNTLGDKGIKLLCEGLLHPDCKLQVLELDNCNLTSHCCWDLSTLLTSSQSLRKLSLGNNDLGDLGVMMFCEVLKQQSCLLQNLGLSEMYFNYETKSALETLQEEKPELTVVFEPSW
Sequence of NACHT, LRR and PYD domains-containing protein 3 (Mus musculus) (Q8R4B8 whole entry, the tested form may be a part): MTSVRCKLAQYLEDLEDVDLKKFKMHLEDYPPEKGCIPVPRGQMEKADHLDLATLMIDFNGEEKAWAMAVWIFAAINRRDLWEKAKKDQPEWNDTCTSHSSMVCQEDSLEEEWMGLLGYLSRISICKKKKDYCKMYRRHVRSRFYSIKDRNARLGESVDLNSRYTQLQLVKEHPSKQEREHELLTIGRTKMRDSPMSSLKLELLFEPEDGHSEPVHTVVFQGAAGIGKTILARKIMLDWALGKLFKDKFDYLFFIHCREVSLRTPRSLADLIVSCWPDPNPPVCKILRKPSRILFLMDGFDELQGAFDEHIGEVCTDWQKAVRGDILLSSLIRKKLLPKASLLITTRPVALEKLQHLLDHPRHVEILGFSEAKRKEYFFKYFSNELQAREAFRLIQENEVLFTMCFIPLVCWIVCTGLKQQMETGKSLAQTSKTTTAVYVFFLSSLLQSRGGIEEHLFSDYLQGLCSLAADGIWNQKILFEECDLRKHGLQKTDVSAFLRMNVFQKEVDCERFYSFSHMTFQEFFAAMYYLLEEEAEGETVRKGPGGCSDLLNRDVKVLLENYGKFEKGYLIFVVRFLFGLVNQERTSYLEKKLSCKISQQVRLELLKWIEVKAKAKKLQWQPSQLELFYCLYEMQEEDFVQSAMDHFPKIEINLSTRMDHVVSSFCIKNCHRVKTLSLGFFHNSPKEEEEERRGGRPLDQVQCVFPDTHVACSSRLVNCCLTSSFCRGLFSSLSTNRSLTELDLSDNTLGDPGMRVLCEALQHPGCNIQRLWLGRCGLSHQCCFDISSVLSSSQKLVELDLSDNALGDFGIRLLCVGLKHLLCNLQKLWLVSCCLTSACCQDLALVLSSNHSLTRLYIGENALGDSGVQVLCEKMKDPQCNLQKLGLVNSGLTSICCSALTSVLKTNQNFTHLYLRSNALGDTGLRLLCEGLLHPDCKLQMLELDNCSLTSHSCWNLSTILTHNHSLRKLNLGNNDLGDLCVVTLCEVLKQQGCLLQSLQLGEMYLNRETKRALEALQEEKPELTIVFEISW

With `C=C(Cc1ccccc1Cl)C(=O)OCC`, the Drug metabolism entry is recorded as “Metabolite not detected” in [1] and “Metabolite_Detected” in series [6]. Besides, in series [2], the Stability is 83.3%. The inhibition in [3] is 52%. Moreover, the inhibition result (in the series listed under Mus musculus; in [4]; in series [11]) was “Active” throughout. In addition, in [5], the inhibition entry was “inactive”. Further, the result with Rattus norvegicus [7] was Active. Further, the Activity is listed as 4.3% with Rattus norvegicus [8], -8% in the series with Rattus norvegicus [9] and 12.8 ng/mg in the series with Rattus norvegicus [10].
